# Reference: ChEMBL document CHEMBL1137261, “Structural insights into the ATP binding pocket of the anaplastic lymphoma kinase by site-directed mutagenesis, inhibitor binding analysis, and homology modeling” (J Med Chem, 2006)
# The source made the active and inactive calls. The calls are words filed in the database; no cut-off is given here.
# Assays:
# [1] = tested on: BaF3; test: Antiproliferative activity against murine BaF3 cells expressing NPM/ALK L256T mutant by [3H]thymidine uptake assay; format: functional, cell-based; settings: Mus musculus
# How it was run: (§1)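 IL-3-independent BaF3 clones stably transfected (electroporation, G418 selection) with human NPM/ALK, WT or L256T; RPMI 1640 + 10% FBS, 37 °C, 5% CO2. Seeded 10^4/well, exposed to inhibitor (0-4 µM range in figure) or vehicle for 8-48 h; 3[H]-thymidine uptake.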
# [2] = target: T1, NPM/ALK (Nucleophosmin/ALK tyrosine kinase receptor) (Homo sapiens, UniProt Q9UM73); test: Inhibition of wild type NPM/ALK autophosphorylation activity in BaF3 cells by antiphosphotyrosine immunoblotting assay; format: cell-based
# [3] = tested on: BaF3; test: Antiproliferative activity against murine BaF3 cells expressing wild type NPM/ALK by [3H]thymidine uptake assay; format: functional, cell-based; settings: Mus musculus; how it was run: as §1
# [4] = target: T2, NPM/ALK (Nucleophosmin/ALK tyrosine kinase receptor) (Homo sapiens, UniProt P06748+Q9UM73, L256T); test: Inhibition of NPM/ALK L256T mutant autophosphorylation activity in BaF3 cells by antiphosphotyrosine immunoblotting assay; format: cell-based
# [5] = tested on: BaF3; test: Induction of cell death of murine BaF3 cells expressing NPM/ALK L256T mutant by trypan blue exclusion assay; format: functional, cell-based; settings: Mus musculus
# [6] = target: T1, NPM/ALK (Nucleophosmin/ALK tyrosine kinase receptor); test: Inhibition of wild type NPM/ALK kinase activity in BaF3 cells by radioenzymatic assay; format: cell-based
# [7] = target: T2, NPM/ALK (Nucleophosmin/ALK tyrosine kinase receptor); test: Inhibition of NPM/ALK L256T mutant kinase activity in BaF3 cells by radioenzymatic assay; format: cell-based
# T2 sequence (P06748 whole entry, stated change not applied): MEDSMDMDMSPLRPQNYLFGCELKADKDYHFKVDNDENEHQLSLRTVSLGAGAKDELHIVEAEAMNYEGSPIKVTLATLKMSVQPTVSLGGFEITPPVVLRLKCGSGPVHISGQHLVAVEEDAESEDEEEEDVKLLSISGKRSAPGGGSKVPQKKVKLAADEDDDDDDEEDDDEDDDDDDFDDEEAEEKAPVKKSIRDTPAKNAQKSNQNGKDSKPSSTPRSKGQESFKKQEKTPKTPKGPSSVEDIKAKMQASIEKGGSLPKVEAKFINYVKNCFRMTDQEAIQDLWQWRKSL
# T2 sequence (Q9UM73 19-1620 L256T limits assumed, stated change not applied): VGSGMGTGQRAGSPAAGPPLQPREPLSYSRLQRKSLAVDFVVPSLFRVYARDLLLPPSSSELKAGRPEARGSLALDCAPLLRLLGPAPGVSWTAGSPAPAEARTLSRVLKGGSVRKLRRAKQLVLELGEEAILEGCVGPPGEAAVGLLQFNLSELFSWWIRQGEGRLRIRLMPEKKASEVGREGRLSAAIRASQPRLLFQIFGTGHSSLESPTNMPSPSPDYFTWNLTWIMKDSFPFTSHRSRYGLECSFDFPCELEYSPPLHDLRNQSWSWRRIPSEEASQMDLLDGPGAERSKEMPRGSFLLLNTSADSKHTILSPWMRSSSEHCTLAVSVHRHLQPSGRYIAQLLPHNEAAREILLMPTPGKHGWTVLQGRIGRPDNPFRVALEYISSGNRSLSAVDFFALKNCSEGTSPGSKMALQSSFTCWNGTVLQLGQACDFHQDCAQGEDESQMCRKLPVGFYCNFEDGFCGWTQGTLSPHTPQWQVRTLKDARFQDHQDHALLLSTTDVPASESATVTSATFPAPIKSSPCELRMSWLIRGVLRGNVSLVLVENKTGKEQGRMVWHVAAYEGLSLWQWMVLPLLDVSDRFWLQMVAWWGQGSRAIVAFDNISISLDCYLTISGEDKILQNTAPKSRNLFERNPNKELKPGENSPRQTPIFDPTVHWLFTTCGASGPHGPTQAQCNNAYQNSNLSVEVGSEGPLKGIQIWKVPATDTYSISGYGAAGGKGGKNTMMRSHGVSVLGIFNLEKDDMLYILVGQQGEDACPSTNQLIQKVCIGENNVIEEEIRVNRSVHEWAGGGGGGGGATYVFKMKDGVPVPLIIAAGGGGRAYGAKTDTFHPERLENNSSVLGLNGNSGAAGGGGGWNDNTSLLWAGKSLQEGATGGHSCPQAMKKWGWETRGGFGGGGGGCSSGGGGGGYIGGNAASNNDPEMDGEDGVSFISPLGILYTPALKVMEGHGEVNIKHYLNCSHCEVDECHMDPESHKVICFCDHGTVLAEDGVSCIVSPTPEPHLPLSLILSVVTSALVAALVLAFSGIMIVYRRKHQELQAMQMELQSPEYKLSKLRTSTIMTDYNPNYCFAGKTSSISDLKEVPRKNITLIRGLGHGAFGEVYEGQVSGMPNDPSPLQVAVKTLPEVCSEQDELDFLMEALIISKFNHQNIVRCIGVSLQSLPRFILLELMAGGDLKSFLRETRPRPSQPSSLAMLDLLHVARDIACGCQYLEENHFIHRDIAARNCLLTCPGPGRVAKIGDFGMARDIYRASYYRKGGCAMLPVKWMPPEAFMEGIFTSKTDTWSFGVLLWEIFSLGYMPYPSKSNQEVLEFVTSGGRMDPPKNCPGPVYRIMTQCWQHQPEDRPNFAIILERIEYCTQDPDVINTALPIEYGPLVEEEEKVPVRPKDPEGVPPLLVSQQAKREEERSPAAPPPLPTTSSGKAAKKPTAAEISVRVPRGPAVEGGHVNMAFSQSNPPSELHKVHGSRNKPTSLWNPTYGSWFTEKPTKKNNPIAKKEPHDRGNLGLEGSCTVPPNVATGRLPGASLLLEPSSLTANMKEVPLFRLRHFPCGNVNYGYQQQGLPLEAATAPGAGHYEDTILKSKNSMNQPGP
# T1 sequence (Q9UM73 whole entry): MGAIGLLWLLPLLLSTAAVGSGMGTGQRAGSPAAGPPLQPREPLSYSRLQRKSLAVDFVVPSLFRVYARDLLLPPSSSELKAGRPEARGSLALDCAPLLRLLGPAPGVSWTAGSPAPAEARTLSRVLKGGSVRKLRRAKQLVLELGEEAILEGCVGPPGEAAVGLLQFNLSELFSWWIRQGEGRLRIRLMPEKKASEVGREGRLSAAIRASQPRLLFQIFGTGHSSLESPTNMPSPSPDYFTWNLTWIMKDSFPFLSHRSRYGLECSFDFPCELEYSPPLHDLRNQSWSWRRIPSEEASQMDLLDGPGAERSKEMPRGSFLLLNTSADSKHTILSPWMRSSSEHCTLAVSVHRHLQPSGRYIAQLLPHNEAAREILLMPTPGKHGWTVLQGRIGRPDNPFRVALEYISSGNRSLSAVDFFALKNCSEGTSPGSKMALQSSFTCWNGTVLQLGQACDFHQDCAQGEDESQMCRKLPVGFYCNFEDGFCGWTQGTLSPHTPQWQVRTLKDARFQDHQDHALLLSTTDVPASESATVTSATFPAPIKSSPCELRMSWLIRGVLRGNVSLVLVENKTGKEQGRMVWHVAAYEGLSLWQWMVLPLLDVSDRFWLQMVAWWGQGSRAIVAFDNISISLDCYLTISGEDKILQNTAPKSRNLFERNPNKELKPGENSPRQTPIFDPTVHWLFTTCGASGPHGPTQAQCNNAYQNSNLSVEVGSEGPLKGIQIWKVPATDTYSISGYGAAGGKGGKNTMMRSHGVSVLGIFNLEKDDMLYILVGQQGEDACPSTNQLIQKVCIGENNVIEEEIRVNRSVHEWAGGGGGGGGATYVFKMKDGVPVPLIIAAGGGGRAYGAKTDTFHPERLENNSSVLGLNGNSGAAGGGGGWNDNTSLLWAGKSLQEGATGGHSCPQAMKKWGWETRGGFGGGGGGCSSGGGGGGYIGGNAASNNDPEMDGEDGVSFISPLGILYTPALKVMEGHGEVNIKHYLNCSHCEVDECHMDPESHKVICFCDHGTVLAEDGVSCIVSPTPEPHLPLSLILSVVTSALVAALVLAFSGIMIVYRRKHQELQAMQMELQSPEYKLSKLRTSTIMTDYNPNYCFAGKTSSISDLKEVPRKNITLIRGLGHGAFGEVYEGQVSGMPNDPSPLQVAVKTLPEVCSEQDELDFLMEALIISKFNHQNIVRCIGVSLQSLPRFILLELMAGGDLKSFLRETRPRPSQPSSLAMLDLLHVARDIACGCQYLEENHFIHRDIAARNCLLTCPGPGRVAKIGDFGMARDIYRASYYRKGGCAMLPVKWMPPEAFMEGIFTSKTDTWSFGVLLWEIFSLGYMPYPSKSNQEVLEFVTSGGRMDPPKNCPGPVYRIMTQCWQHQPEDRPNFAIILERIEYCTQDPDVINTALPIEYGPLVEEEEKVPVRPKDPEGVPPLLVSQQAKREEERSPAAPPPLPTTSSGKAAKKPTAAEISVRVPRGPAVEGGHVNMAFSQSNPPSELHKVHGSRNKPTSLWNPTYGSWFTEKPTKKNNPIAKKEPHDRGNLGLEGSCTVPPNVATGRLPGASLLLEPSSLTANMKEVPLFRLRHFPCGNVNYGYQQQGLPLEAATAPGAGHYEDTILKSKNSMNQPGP
# T1 sequence (P06748 whole entry, further chain): as the sequence (P06748 whole entry, stated change not applied) above
smiles,measurement,setting,value
COc1cc(Nc2c(C#N)cnc3cc(OCCCN4CCN(C)CC4)c(OC)cc23)c(Cl)cc1Cl [BOSUTINIB],IC50,[1],200 nM
same,IC50,[2],> 20 µM
same,IC50,[3],1000 nM
same,IC50,[4],200 nM
same,Activity,[5],Active
same,IC50,[6],> 10 µM
same,IC50,[7],150 nM
Cc1ccc(NC(=O)c2ccc(CN3CCN(C)CC3)cc2)cc1Nc1nccc(-c2cccnc2)n1 [IMATINIB],IC50,[1],9100 nM
same,IC50,[3],7100 nM
CSc1cccc(Nc2ncc3cc(-c4c(Cl)cccc4Cl)c(=O)n(C)c3n2)c1,IC50,[1],1800 nM
same,IC50,[3],2000 nM
same,Activity,[5],Active
